These results are taken from ChEMBL document CHEMBL4251616, “Multifunctional thiosemicarbazones and deconstructed analogues as a strategy to study the involvement of metal chelation, Sigma-2 (σ2) receptor and P-gp protein in the cytotoxic action: In vitro and in vivo activity in pancreatic tumors” (Eur J Med Chem, 2018).

For assay [1], the target named is ATP-dependent translocase ABCB1 (Homo sapiens, UniProt P08183). The experiment in a line: Inhibition of human MDR1 expressed in MDCK-MDR1 cells assessed as calcein cell accumulation after 30 mins by spectrofluorimetry. The class given is cell-based. The essentials:
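Confluent MDCK-MDR1 monolayers given test compound (0.1-100 µM) for 30 min at 37 °C, then calcein-AM at 2.5 µM final for 30 min. Washed with ice-cold PBS and read at ex 485 / em 535 nm. Fluorescence rise over untreated basal level fitted against log dose to give EC50; n ≥ 3 experiments in duplicate.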

A further assay has as its system Panc02. Briefly: Cytotoxicity against mouse Panc02 cells after 48 hrs by MTT assay. The format is functional, cell-based. Conditions: Panc02, 48 h. In a few lines:
(§1)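 Pancreatic lines kept at 37 °C, 5% CO2. AsPC1, BxPC3 and Panc02 grown in RPMI with 10% FBS. MIAPaCa2 in DMEM with 10% FBS and 2.5% horse serum. PANC1 in DMEM with 10% FBS. KCKO in RPMI with 10% FBS plus pyruvate, HEPES and glutamine. KP02 in DMEM/F12 with 10% FBS.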
A general note: Tetrazolium assays rely on reduction of a dye to a coloured formazan, in cell work by metabolically active cells.

Assay [2] is described as follows: Cytotoxicity against mouse Kp02 cells after 48 hrs by MTT assay. The format is functional, cell-based. The essentials:
as §1

Assay [3] in a line: Cytotoxicity against mouse KCKO cells after 48 hrs by MTT assay. The format is functional, cell-based. In a few lines:
as §1

The next assay concerns MIA PaCa-2. Briefly: Cytotoxicity against human MIAPaCa2 cells after 48 hrs by MTT assay. To be noted: MIA PaCa-2, 48 h. The class given is functional, cell-based. In a few lines: as §1
In the next assay the test system is BXPC-3. Briefly: Cytotoxicity against human BxPC3 cells after 48 hrs by MTT assay. The class given is functional, cell-based. Conditions: BXPC-3, 48 h. The essentials:
as §1

For a further assay, the system named is ASPC1. Briefly: Cytotoxicity against human AsPC1 cells after 48 hrs by MTT assay. The format is functional, cell-based. To be noted: ASPC1, 48 h. The essentials:
as §1

The structures appear in SMILES notation.

Chain of ATP-dependent translocase ABCB1 (P08183 whole entry): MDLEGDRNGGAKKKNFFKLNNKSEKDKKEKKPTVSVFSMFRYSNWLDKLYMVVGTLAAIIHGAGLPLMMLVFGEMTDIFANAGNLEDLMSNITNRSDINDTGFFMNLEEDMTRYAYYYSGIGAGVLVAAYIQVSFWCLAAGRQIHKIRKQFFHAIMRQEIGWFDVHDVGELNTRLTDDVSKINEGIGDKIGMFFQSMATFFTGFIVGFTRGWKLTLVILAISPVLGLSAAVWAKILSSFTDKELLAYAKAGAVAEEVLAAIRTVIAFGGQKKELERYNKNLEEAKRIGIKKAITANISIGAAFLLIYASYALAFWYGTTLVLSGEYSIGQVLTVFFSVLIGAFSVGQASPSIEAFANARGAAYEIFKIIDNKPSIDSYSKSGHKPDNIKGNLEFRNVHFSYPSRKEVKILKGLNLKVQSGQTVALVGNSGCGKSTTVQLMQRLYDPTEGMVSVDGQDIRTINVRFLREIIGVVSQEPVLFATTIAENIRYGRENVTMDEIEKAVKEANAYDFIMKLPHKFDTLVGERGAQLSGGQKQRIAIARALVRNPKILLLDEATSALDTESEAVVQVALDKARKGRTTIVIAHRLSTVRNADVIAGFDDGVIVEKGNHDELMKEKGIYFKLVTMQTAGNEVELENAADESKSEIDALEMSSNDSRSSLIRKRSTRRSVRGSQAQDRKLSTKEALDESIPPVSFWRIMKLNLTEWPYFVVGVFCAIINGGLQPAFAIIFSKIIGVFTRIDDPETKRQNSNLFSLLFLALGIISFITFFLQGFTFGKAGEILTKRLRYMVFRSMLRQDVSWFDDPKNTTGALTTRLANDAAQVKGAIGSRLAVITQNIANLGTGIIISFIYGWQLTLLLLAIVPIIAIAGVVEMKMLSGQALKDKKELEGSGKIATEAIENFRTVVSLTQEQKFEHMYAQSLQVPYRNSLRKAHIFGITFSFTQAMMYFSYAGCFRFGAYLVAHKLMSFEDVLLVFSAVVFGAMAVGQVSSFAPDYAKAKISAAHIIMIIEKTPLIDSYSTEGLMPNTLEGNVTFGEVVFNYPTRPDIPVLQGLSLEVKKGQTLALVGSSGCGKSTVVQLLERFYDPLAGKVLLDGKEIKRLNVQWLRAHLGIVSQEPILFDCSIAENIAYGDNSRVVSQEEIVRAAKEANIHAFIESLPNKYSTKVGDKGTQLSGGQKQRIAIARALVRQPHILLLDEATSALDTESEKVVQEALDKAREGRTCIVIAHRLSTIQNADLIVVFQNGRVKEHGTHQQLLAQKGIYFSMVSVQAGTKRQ

By EC50 is commonly meant the concentration giving half of the maximal effect. For the molecule `c1ccc2c(c1)ccn2CCCCN1CCN(C2CCCCC2)CC1`, the EC50 in assay [1] is 0.46 µM; in the assay on Panc02, above 100 µM; in assay [2], 70 µM; in assay [3], 67 µM; with MIA PaCa-2, 79 µM; in the assay on BXPC-3 it was above 100 µM. Further, the EC50 in the assay with ASPC1 was above 100 µM.

For `COc1cc2c(cc1OC)CN(CCCCn1ccc3ccccc31)CC2`, the EC50 in assay [1] was 6.09 µM; with Panc02, above 100 µM; in assay [2] it was 49 µM; in assay [3] it was 77 µM; in the assay with MIA PaCa-2, 40 µM; in the assay with BXPC-3, above 100 µM. For the same molecule, in the assay with ASPC1, the EC50 is above 100 µM.
